Test results taken from ChEMBL document CHEMBL4321838, “Drug Design Targeting T-Cell Factor-Driven Epithelial-Mesenchymal Transition as a Therapeutic Strategy for Colorectal Cancer” (J Med Chem, 2019).
Values after ≈ are worked out from the molar mass of the structure shown. Active and inactive are the calls of the source.

What was measured:
SW-620 [1] = test: Antiinvasive activity in human SW620 organoids transduced with NucLight-Red virus assessed as inhibition of cell invasion at 10 uM incubated for 72 hrs and measured after 72 hrs by matrigel based fluorescence analysis; assay type: functional
Summary of the method: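 NucLight-Red-labelled SW620 organoids treated 72 h at 10 μM in 0.1% DMSO, then dissociated. 5,000 live cells per well seeded in 50% Matrigel in the upper chamber of a migration plate, 0.5% FBS above and 20% FBS below. Invading cells tracked by bottom-side fluorescence over days, six replicates per condition.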

SW-620 [2] = test: Anticlonogenic activity against human SW620 cells assessed as loss of cancer stem cell stemness by measuring inhibition of colony formation at 10 uM incubated for 24 hrs followed by replating and measured after 7 days by clonogenic assay; assay type: functional, cell-based
SW-620 [3] = test: Cytotoxicity against human SW620 organoids assessed as cell death with loss of membrane integrity after 72 hrs by CellTox Green assay; assay type: functional, cell-based; settings: SW-620, 72 h
Summary of the method: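 SW620 tumor organoids exposed 72 h to inhibitor over 0–40 μM together with CellTox Green Express (0.5X). Whole-well mean fluorescence imaged (ex 488, em 500–550 nm). Normalised to lysis buffer as 0% viability and 0.4% DMSO as 100% viability.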

[4] = Half life of terminal disposition phase in CD-1 mouse at 50 mg/kg, ip by LC-MS/MS analysis; assay type: ADME, organism-based; settings: in vivo, read-out: t1/2lambda (converted)
Summary of the method: (§1)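 Female CD-1 mice, single IP injection at 50 mg/kg in 100% DMSO. Sampling from 0.25 to 24 h, three mice per time point (21 per compound). Heparinised blood was spun to plasma, mixed 1:1 with acidified acetonitrile (0.1% formic acid or 0.1% TFA depending on compound), centrifuged, then measured by LC-MS/MS.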

[5] = Clearance in CD-1 mouse at 50 mg/kg, ip by LC-MS/MS analysis; assay type: ADME, organism-based; settings: in vivo; summary of the method: as §1
[6] = Cmax in CD-1 mouse at 50 mg/kg, ip by LC-MS/MS analysis; assay type: ADME, organism-based; parameters: dose 50 mg/kg, route intraperitoneal; settings: in vivo; summary of the method: as §1
SW-620 [7] = test: Induction of early stage cell death in human SW620 organoids transfected with EcadPro-RFP reporter assessed as loss of RFP reporter activity at 40 uM at after 72 hrs by Hoechst 33342 staining based mCherryRFP reporter gene assay; settings: sw-620, 72 h
[8] = AUC(0 to t) in CD-1 mouse at 50 mg/kg, ip by LC-MS/MS analysis; assay type: ADME, organism-based; settings: in vivo; summary of the method: as §1
[9] = molecular target: T1, DNA topoisomerase 2-alpha (Homo sapiens, UniProt P11388); test: Inhibition of human topoisomerase 2alpha mediated decatenation at 30 uM using kDNA as susbtrate preincubated for 20 mins followed by substrate and ATP addition and measured after 1 hr by ethidium bromide staining based gel electrophoresis method relative to control
T1 sequence (P11388 whole entry): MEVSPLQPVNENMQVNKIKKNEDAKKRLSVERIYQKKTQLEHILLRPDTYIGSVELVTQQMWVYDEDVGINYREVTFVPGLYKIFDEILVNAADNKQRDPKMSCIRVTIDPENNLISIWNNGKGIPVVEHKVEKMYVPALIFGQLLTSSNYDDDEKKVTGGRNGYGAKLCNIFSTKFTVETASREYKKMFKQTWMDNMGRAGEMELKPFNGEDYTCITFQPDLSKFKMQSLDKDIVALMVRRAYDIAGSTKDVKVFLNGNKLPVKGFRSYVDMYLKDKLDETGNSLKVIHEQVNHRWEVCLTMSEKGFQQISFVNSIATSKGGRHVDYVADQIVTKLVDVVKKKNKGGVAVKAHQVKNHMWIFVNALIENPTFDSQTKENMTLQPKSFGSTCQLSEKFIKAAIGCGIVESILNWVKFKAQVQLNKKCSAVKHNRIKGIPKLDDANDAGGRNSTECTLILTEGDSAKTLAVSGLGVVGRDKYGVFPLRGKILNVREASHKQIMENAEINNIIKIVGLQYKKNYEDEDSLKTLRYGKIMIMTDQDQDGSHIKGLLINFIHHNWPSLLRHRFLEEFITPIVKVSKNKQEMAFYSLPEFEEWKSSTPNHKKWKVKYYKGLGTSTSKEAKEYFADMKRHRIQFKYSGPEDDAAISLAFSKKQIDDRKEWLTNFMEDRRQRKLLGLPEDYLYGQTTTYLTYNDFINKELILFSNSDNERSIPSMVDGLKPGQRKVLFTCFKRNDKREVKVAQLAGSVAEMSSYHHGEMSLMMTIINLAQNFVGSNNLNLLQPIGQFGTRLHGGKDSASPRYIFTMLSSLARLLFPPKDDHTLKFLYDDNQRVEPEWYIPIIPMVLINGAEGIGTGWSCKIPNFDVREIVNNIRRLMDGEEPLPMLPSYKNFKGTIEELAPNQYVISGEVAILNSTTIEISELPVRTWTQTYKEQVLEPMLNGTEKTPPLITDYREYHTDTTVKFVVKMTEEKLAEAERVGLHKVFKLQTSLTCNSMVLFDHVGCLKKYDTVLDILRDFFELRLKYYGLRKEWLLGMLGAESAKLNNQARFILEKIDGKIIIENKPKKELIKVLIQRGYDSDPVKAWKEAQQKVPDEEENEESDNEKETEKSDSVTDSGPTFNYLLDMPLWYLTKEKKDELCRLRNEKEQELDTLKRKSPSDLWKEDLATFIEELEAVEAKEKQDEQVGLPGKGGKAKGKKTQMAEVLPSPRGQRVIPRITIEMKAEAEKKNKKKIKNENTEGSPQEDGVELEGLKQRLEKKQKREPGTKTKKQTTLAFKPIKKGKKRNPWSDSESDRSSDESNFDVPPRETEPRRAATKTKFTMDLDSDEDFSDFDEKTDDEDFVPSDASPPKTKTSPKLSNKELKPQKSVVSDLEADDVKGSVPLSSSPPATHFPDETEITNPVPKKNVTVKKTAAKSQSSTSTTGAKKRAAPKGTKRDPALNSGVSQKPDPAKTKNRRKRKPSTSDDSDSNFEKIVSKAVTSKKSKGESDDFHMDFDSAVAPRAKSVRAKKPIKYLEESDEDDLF
Summary of the method: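 Human TOP2A (3 U) preincubated 20 min at 37 °C with compound at 30 μM in 1.2% DMSO. Reaction started with 2 mM ATP and 35 ng kDNA and run 1 h at 37 °C. Products resolved on 0.8% agarose in TBE with 0.2 μg/mL ethidium bromide; decatenated bands compared with vehicle.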

[10] = Metabolic stability in CD-1 mouse inactive microsomes incubated for 1 hr by LC-MS/MS analysis; assay type: ADME, Microsome
[11] = Aqueous solubility of compound in PBS at 1 mg after 18 hrs by UV based analysis; assay type: physicochemical
Summary of the method: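 Undissolved material removed by centrifugation at 5,000g for 45 min. UV absorption compared with a fully saturated 1-propanol solution; solubility derived by linear regression.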

[12] = Tmax in CD-1 mouse at 50 mg/kg, ip by LC-MS/MS analysis; assay type: ADME, organism-based; settings: in vivo; summary of the method: as §1
[13] = molecular target: T1, DNA topoisomerase 2-alpha; test: Inhibition of topoisomerase 2alpha in human SW620 organoids transfected with VimPro-GFP reporter assessed as reversion of epithelial-mesenchymal transition by measuring reduction in vimentin expression up to 40 uM after 72 hrs by Hoechst 33342 staining based GFP reporter gene assay
Summary of the method: (§2)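 SW620 cells stably carrying VimPro-GFP or EcadPro-mCherry (puromycin selected) grown as organoids and dosed 72 h. Stained with 16 μM Hoechst 33342 for 1 h and imaged as 15 z-layers, 26.5 μm apart. Nuclei segmented and GFP- or mCherry-positive cells counted above background thresholds. Percent positive cells normalised to DMSO.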

SW-620 [14] = test: Induction of apoptosis in human SW620 organoids assessed as increase in cleaved caspase 3/7 level at 40 uM after 72 hrs by caspase-glo 3/7 luminescence assay relative to control; assay type: functional
Summary of the method: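 SW620 cells, 2,000 per well in 384-well ultra-low attachment plates with 2% Matrigel, grown 72 h into organoids, then dosed 72 h. Caspase-Glo 3/7 reagent added 1:1 and shaken 30 min; luminescence read. Staurosporine served as positive control and 0.4% DMSO as negative control.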

[15] = Metabolic stability in CD-1 mouse active microsomes assessed as CYP450-mediated oxidative phase 1 metabolite formation measured up to 60 mins by LC-MS/MS analysis; assay type: ADME; settings: 1 h
[16] = molecular target: T1, DNA topoisomerase 2-alpha; test: Inhibition of topoisomerase 2alpha dependent TCF transcription in human SW620 organoids transduced with TOPflash luminescent reporter after 72 hrs by luciferase based TOPFlash reporter gene assay
Summary of the method: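 SW620 cells stably carrying pCDH-TOPflash-luc grown as organoids: 5,000 cells per U-bottom well in phenol red-free RPMI with 5% FBS and 2% Matrigel, 72 h. Inhibitor then applied 72 h. One-Glo luciferase and CellTiter-Glo 3D added 1:1. Luciferase signal normalised to viability, then to DMSO controls.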

SW-620 [17] = test: Cytotoxicity against human SW620 organoids assessed as growth inhibition at 10 uM after 72 hrs by brightfield imaging of organoid volume
Mus musculus = test: Apparent volume of drug distribution in CD-1 mouse at 50 mg/kg, ip by LC-MS/MS analysis; assay type: ADME, organism-based; settings: in vivo; summary of the method: as §1
[18] = molecular target: T1, DNA topoisomerase 2-alpha; test: Inhibition of topoisomerase 2alpha in human SW620 organoids transfected with EcadPro-RFP reporter assessed as reversion of epithelial-mesenchymal transition by measuring increase in E-cadherin expression up to 40 uM after 72 hrs by Hoechst 33342 staining based mCherryRFP reporter gene assay; summary of the method: as §2
[19] = Drug metabolism in CD-1 mouse active microsomes assessed as CYP450-mediated oxidative phase 1 metabolite formation by LC-MS/MS analysis
[20] = Half life in CD-1 mouse microsomes measured up to 1 hr by LC-MS analysis; assay type: ADME, Microsome
Summary of the method: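 Female CD-1 mouse liver microsomes (0.5 mg/mL), substrate 1 μg/mL and 1.5 mM NADPH in 0.1 M phosphate buffer pH 7.4 at 37 °C. Samples taken from 0 to 60 min and quenched with an equal volume of acetonitrile. Parent compound remaining measured by LC-MS/MS without internal standard.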

## O=C(CCN1CCOCC1)Nc1ccc2c(-c3cc(F)ccc3O)ccnc2c1O
SW-620 [1]
  inhibition: Active
SW-620 [2]
  inhibition: Active
SW-620 [3]
  EC50: 16 µM
[4]
  half-life: 379 min
[5]
  CL/F: 62.2 mL/min/kg
[6]
  Cmax: 10900 ng/mL
SW-620 [7]
  Activity: Active
[8]
  AUC(0-t): 13000 ng·h/mL
[9]
  inhibition: 90%
[10]
  Stability: Stable
[11]
  solubility thermodynamic at 18 h: 1520 µg/mL (≈ 3.69 mM)
[12]
  Tmax: 15 min
[13]
  inhibition: Active
SW-620 [14]
  fold change (FC): 9
[15]
  Drug metabolism: Metabolite_Detected
[16]
  IC50: 0.7 µM
SW-620 [17]
  growth inhibition (GI): Active
Mus musculus
  Vz: 34 L/kg
[18]
  inhibition: Active
[19]
  Drug metabolism: Metabolite_Notdetected
[20]
  t1/2: 8.53 min
